Measured values taken from ChEMBL document CHEMBL2046381, “Defining the mechanism of action and enzymatic selectivity of psammaplin A against its epigenetic targets” (J Med Chem, 2012).
Activity calls are given as the source filed them.

How the values were obtained:
[1] = biological target: T1, Protein deacetylase HDAC6 (Homo sapiens, UniProt Q9UBN7); experiment: Inhibition of human recombinant HDAC6 using Boc-lys(Ac)-AMC as substrate preincubated for 20 mins with substrate measured after 60 mins by fluorescence analysis
T1 sequence (Q9UBN7 whole entry): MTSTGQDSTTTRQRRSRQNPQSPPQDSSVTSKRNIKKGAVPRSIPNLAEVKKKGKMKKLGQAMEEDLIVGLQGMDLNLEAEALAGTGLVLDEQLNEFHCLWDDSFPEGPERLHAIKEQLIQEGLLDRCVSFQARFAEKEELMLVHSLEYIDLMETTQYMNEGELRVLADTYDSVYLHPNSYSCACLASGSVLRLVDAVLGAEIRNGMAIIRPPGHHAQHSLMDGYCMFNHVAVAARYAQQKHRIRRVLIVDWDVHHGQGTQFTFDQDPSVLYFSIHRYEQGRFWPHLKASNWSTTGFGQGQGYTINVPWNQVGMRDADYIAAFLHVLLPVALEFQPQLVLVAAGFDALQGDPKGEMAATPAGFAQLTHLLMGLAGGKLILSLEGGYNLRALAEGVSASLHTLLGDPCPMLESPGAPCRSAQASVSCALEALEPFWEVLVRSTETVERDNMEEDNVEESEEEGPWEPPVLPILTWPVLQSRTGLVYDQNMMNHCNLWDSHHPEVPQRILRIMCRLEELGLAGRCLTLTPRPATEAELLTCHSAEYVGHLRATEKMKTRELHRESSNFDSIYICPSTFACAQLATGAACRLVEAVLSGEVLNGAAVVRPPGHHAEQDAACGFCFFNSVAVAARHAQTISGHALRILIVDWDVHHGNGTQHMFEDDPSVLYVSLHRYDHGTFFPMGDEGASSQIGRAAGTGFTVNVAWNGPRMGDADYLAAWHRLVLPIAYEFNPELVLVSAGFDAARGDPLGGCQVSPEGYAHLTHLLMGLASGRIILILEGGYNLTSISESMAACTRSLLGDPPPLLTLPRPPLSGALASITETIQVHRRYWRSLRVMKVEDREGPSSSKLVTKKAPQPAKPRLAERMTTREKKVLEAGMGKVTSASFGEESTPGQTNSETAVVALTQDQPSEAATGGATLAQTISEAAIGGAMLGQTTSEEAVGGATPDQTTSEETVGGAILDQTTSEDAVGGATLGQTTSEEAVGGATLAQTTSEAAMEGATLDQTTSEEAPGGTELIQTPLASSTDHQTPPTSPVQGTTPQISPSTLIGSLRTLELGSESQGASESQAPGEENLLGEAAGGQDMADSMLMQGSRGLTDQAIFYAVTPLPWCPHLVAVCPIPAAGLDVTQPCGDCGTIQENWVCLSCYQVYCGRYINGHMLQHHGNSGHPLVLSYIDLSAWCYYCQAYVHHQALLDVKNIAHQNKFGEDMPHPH

Histone deacetylase 1 = Histone deacetylase 1 (Homo sapiens, UniProt Q13547); experiment: Inhibition of human recombinant HDAC1 using Boc-lys(Ac)-AMC as substrate preincubated for 20 mins with substrate measured after 60 mins by fluorescence analysis
[2] = biological target: T2, Histone deacetylase-like amidohydrolase (Alcaligenes sp. (strain DSM 11172) (Bordetella sp. (strain FB188))) (UniProt Q70I53); experiment: Inhibition of Bordetella sp. (strain FB188) N-terminus His-tagged HDAH expressed in Escherichia coli BL21 (DE3) up to 100 uM; settings: Alcaligenaceae bacterium FB188
T2 sequence (whole entry): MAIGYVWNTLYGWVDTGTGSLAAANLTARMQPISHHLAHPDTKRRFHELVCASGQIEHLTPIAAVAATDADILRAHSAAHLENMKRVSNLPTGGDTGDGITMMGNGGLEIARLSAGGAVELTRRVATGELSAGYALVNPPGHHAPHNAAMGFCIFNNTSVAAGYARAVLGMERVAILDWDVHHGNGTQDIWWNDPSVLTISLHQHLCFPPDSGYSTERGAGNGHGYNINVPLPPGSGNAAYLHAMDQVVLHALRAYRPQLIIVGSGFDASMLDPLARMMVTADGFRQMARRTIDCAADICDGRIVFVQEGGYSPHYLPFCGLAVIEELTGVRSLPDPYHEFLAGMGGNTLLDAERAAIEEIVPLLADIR
Summary of the method: (§1)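 Recombinant N-terminal His6-tagged HDAH from Bordetella strain FB188, expressed in E. coli BL21, purified on zinc-loaded His-Trap column, eluted with 500 mM imidazole, dialyzed into assay buffer (>98% pure by SDS-PAGE). Tested directly against compounds; thiols generated in situ from disulfides with TCEP.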

[3] = biological target: T3, Histone deacetylase-like amidohydrolase (Alcaligenes sp. (strain DSM 11172) (Bordetella sp. (strain FB188)), UniProt Q70I53); experiment: Inhibition of Bordetella sp. (strain FB188) N-terminus His-tagged HDAH expressed in Escherichia coli BL21 (DE3); set-up: species or system Alcaligenaceae bacterium FB188; summary of the method: as §1
T3 sequence (Q70I53 whole entry): T2 sequence (whole entry)

[4] = biological target: DNA (cytosine-5)-methyltransferase 1 (Homo sapiens, UniProt P26358); experiment: Inhibition of full length N-terminal His6-tagged human DNMT1 at 120 uM after 1 hr by fluorescence analysis
Summary of the method: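 Baculovirus-expressed DNMT1 (80 nM final) with SAM (10 μM final) and hemimethylated hairpin oligo (125 nM final) in MOPS buffer pH 6.5 with 1 mM DTT, 1 h room temperature. Stopped with Gla1 plus 125 μM SAH, developed 7 h; fluorescence Ex 485/Em 520 nm. Thiols made in situ by TCEP reduction; no SAM as full-inhibition control.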

A549 = experiment: Growth inhibition of human A549 cells after 96 hrs by sulphorhodamine B assay; assay type: functional; settings: A549, 96 h
Summary of the method: (§2)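 SRB growth assay; MCF7 and WI38 seeded 4000 cells/well, A549 2000 cells/well, attached overnight, then exposed to freshly made drug solutions (0.1 to 50 μM) for 96 h. Fixed with cold 10% TCA, stained with 0.4% SRB; absorbance at 540 nm as percent of untreated control, IC50 from mean absorbance.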

MCF7 = experiment: Growth inhibition of human MCF7 cells after 96 hrs by sulphorhodamine B assay; assay type: functional; settings: MCF7, 96 h; summary of the method: as §2
[5] = Growth inhibition of human WI38 cells after 96 hrs by sulphorhodamine B assay; assay type: cell-based; settings: WI-38 cells; summary of the method: as §2

Chain of Histone deacetylase 1 (Q13547 whole entry): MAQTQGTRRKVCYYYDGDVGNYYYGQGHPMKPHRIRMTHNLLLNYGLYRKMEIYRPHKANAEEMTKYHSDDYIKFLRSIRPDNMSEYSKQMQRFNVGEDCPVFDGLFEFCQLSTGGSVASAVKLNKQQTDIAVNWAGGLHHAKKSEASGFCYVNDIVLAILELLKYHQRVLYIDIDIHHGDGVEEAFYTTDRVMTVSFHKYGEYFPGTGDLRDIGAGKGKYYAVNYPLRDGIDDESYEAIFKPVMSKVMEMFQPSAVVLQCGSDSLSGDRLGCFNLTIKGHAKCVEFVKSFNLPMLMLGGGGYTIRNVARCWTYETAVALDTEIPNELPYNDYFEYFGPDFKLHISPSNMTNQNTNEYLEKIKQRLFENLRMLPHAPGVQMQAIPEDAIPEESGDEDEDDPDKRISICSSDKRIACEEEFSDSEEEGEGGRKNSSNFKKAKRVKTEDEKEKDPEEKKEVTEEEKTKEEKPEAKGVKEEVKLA
Chain of DNA (cytosine-5)-methyltransferase 1 (P26358 whole entry): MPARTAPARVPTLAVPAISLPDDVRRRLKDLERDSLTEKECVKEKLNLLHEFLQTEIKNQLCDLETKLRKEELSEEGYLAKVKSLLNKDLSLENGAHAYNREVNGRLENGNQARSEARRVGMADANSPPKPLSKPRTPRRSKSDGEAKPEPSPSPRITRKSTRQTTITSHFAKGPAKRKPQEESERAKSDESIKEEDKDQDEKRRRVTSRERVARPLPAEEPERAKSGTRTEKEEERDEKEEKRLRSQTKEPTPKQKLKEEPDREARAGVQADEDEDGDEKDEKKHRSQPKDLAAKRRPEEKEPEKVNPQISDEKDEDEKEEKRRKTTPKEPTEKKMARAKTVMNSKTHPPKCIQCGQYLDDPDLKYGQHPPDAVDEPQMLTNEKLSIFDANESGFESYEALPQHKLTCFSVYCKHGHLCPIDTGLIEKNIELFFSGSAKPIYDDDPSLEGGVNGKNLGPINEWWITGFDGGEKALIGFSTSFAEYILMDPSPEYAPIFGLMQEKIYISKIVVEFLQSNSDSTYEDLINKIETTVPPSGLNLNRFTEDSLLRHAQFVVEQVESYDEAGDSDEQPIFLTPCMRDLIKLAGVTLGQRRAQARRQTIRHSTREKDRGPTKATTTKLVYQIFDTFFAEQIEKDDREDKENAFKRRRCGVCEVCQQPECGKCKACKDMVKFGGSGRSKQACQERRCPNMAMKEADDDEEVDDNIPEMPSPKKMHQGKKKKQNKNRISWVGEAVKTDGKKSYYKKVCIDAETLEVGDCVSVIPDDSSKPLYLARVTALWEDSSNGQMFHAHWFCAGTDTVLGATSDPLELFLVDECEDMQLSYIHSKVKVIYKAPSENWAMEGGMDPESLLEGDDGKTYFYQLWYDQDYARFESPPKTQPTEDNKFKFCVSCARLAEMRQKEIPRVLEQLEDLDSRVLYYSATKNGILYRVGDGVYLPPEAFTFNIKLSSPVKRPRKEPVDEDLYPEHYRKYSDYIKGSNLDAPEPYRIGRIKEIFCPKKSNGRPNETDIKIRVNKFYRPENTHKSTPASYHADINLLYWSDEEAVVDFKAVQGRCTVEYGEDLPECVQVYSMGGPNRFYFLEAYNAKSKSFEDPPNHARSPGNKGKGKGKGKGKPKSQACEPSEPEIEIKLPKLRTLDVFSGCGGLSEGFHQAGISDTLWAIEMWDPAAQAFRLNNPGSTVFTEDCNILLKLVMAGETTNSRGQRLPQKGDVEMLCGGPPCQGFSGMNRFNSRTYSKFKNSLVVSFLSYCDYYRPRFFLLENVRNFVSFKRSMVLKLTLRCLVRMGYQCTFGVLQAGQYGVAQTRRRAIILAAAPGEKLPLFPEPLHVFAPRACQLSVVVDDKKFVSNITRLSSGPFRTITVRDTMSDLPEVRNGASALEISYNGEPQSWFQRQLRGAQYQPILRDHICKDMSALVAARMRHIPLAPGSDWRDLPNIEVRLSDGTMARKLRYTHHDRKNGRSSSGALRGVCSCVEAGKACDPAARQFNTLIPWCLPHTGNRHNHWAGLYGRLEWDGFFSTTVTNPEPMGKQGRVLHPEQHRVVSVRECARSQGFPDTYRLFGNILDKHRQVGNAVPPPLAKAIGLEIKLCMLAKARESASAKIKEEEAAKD

Row | SMILES | IC50 [1] | IC50 (Histone deacetylase 1) | inhibition [2] | IC50 [3] | inhibition [4] | GI50 (A549) | GI50 (MCF7) | GI50 at 96 h [5]
1 | O=C(CCCNC(=O)/C(Cc1ccc(O)c(Br)c1)=N/O)NO | 1.7 µM | 0.31 µM | Active | 5.25 µM |  |  |  | 
2 | N/N=C(\Cc1ccc(O)c(Br)c1)C(=O)NCCSSCCNC(=O)/C(Cc1ccc(O)c(Br)c1)=N/N | 5 µM | 6.1 µM | inactive |  |  | 18.8 µM | 3.81 µM | 
3 | O=C(NCCS)/C(Cc1ccccc1)=N/O | 3.3 µM | 0.012 µM | inactive |  | inactive | 15.2 µM | 9.38 µM | 10.9 µM
4 | O=C(Cc1ccc(O)c(Br)c1)C(=O)NCCS | 1 µM | 0.4 µM | inactive |  |  | 43 µM | 35.4 µM | 42.6 µM
5 | CSCCNC(=O)C(=O)Cc1ccc(O)c(Br)c1 | 30 µM | 7.3 µM | inactive |  |  | > 50 µM | 18.3 µM | 
6 | CO/N=C(\Cc1ccc(O)c(Br)c1)C(=O)NCCSC | > 50 µM | 11 µM | inactive |  |  | > 50 µM | > 50 µM | > 50 µM
7 | O=C(NCCSSCCNC(=O)/C(Cc1ccccc1)=N/O)/C(Cc1ccccc1)=N/O |  |  | inactive |  |  | 16.3 µM | 11.1 µM | > 50 µM
8 | CSCCNC(=O)/C(Cc1ccc(O)c(Br)c1)=N/N | > 50 µM | 50 µM | inactive |  |  | > 50 µM | > 50 µM | > 50 µM
9 | COc1cc(C/C(=N\O)C(=O)NCCSSCCNC(=O)/C(Cc2cc(Br)c(OC)c(OC)c2)=N/O)cc(Br)c1OC |  |  | inactive |  |  | 2.51 µM | 0.72 µM | 2.14 µM
10 | CO/N=C(\Cc1ccc(O)c(Br)c1)C(=O)NCCSSCCNC(=O)/C(Cc1ccc(O)c(Br)c1)=N/OC | 9.5 µM | 0.38 µM | inactive |  |  | 49.5 µM |  | > 50 µM
11 | O=C(O)CCP(CCC(=O)O)CCC(=O)O | > 25 µM | > 25 µM |  |  |  | > 50 µM | > 50 µM | > 50 µM
12 | O=C(Cc1ccc(O)c(Br)c1)C(=O)NCCSSCCNC(=O)C(=O)Cc1ccc(O)c(Br)c1 | 9 µM | 5 µM | inactive |  |  | 15.2 µM | 13.1 µM | 33.1 µM
13 | CN(C)c1ccc(C/C(=N\O)C(=O)NCCS)cc1 | 2.3 µM | 0.001 µM | inactive |  | inactive |  |  | 
14 | O=C(NCCSSCCNC(=O)/C(Cc1ccc(F)c(Br)c1)=N/O)/C(Cc1ccc(F)c(Br)c1)=N/O |  |  | inactive |  |  | 2.73 µM | 1 µM | 1.8 µM

The next lines start with results.

Row | IC50 [1] | IC50 (Histone deacetylase 1) | inhibition [2] | IC50 [3] | inhibition [4] | GI50 (A549) | GI50 (MCF7) | SMILES | GI50 at 96 h [5]
15 | 0.64 µM | 0.001 µM | inactive |  | inactive | 6.24 µM | 2.87 µM | O=C(NCCS)/C(Cc1ccc(F)c(Br)c1)=N/O | 7.72 µM
16 | 0.51 µM | 0.001 µM | inactive |  | inactive | 4.4 µM | 2.25 µM | COc1cc(C/C(=N\O)C(=O)NCCS)cc(Br)c1OC | 4.31 µM
17 | 3.2 µM | 0.0018 µM | inactive |  | inactive | 0.16 µM | 0.61 µM | COc1ccc(C/C(=N\O)C(=O)NCCS)cc1Br | 1.13 µM
18 | 0.22 µM | 0.027 µM | inactive |  | inactive | 10.6 µM | 19.3 µM | CO/N=C(\Cc1ccc(O)c(Br)c1)C(=O)NCCS | 24.2 µM
19 | > 50 µM | 7.7 µM | inactive |  |  | > 50 µM | > 50 µM | CSCCNC(=O)/C(Cc1ccc(O)c(Br)c1)=N/O | > 50 µM
20 | 1.7 µM | 0.004 µM | inactive |  | inactive |  |  | O=C(NCCS)/C(Cc1ccc(O)cc1)=N/O | 
21 | 1.2 µM | 0.001 µM | inactive |  | inactive |  |  | O=C(NCCS)/C(Cc1cccc([N+](=O)[O-])c1)=N/O | 
